Measurements: article PMC2756285 (Biochemistry, 2009)
No end group written: not given here.

Legend:
[1] = molecular target: T1, rec-α5LG45 protein—heparin binding (Mus musculus, UniProt Q61001); assay: Peptide inhibition of heparin-binding to rec-α5LG45
T1 sequence (Q61001 3318-3718): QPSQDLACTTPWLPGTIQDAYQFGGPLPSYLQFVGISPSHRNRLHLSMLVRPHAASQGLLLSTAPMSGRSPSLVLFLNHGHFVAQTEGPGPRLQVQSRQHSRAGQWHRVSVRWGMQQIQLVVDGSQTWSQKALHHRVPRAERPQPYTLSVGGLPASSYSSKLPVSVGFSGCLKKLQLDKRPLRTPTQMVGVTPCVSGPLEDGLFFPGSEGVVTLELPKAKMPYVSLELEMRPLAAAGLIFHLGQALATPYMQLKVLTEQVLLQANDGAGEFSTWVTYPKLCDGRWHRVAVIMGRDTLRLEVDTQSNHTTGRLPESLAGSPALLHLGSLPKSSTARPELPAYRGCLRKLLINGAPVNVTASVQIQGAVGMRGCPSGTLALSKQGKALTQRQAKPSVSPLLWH
Method in brief: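 Mouse laminin α5 LG45 fused to human IgG Fc, expressed in transfected 293T cells, purified on Protein A then heparin-Sepharose. The protein (3 µg), heparin-Sepharose beads (1 mg) and varying peptide amounts were incubated for 1 h at 4 °C in 70 µL of 10 mM Tris-HCl pH 7.4 with 100 mM NaCl. Beads were washed twice. Bound protein was detected by reducing 8% SDS-PAGE and anti-human Fc Western blot with ECL. Run in triplicate.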

cell attachment = settings: cited from earlier work; for cell adhesion (AG73 and EF-1 together): synergetic interaction of syndecan and integrin α2β1
syndecans = settings: membrane-associated proteoglycans; cited from earlier work
[2] = cited from earlier work
syndecan-1 = settings: membrane-associated proteoglycan; cited from earlier work
syndecan-4 = settings: cited from earlier work

Substance	IC50 [1] [µM]	interaction with syndecans (syndecans)	heparin-binding [2]	other results
KMPYVSLELEMR-NH2 [A5G94, KMPYVSLELEMR]	0.84	–	–	–
DYATLQLQEGRLHFMFDLG [EF-1]	–	–	–	cell adhesion (AG73 and EF-1 together) (cell attachment): cooperate and induce cell adhesion
KNSFMALYLSKG [A3G75]	–	interact with syndecans	heparin-binding sequence	–
LVLFLNHGHFVA-NH2 [A5G77, LVLFLNHGHFVA]	7	–	–	–
AGQWHRVSVRWG-NH2 [A5G81, AGQWHRVSVRWG]	5.9	–	–	–
RKRLQVQLSIRT [AG73]	–	interact with syndecans	the strongest heparin-binding peptide	syndecan-1 binding (syndecan-1): binds syndecan-1; cell adhesion (AG73 and EF-1 together) (cell attachment): cooperate and induce cell adhesion; heparin/heparan sulfate binding [2]: heparin/heparan sulfate binding
GLIYYVAHQNQM [AG75]	–	–	heparin-binding	–
TLFLAHGRLVFM [A4G82]	–	interact with syndecans	exhibited heparin- and syndecan-4-binding	cell attachment activity (cell attachment): cell attachment activity; syndecan-4-binding (syndecan-4): exhibited heparin- and syndecan-4-binding
GPLPSYLQFVGI-NH2 [A5G71, GPLPSYLQFVGI]	91.8	–	–	–
